# Measurements published in ChEMBL document CHEMBL1255465, “Persistence of uropathogenic Escherichia coli in the face of multiple antibiotics” (Antimicrob Agents Chemother, 2010).
# The source made the active and inactive calls. The rule behind the calls is not given here.
# Legend:
# [1] = Drug level in Escherichia coli UTI89-infected CBA/J mouse urine at 1 mg/kg, po after 2 hrs; assay type: ADME, organism-based; set-up: dose 1 mg/kg, route oral; conditions: in vivo
# Method in brief: (§1)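 Urine collected by gentle bladder pressure 2 h after oral dosing of UTI89-infected CBA/J mice. 10 μl spotted on 7-mm filter discs, placed on fresh UTI89 lawns on LB agar. Clearance diameter measured after 24 h at 37°C. Urine drug level calculated from standard curves of discs holding known antibiotic concentrations.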
# Escherichia coli [2] = assay: Antibacterial activity against uropathogenic Escherichia coli UTI89 infected in CBA/J mouse assessed as decrease in bacterial invasion into layers of urothelium at 1 mg/kg, po administered on day 3 postinfection daily for 3 days measured on day 9 post-inoculation; assay type: functional, organism-based; set-up: dose 1 mg/kg
# Escherichia coli [3] = assay: Antibacterial activity against uropathogenic Escherichia coli UTI89 infected in human 5637 cells assessed as decrease in intracellular bacterial level at 700 to 1000 ug/ml after 12 hrs by serial dilution method; assay type: functional, organism-based
# Method in brief: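 Confluent 5637 monolayers in triplicate infected with UTI89 (24-h static LB culture, type 1 pili) at MOI ~15 and spun 600 × g for 5 min. After 2 h: gentamicin 100 μg/ml for 2 h, then 10 μg/ml for 14 h. Then 12 h with drug at two concentrations. Cells lysed in 0.4% Triton X-100 and plated on LB agar. Titers expressed relative to 800 μg/ml gentamicin. ≥3 independent assays.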
# Escherichia coli [4] = assay: Antibacterial activity against uropathogenic Escherichia coli UTI89 assessed as inhibition of biofilm formation after 24 hrs by microtiterplate-based assay; assay type: functional, organism-based
# Method in brief: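 Biofilms of UTI89 formed for 48 h at 37°C without shaking in M9 (1:100 inoculum, triplicate wells). Fresh M9 ± drug (higher of two tested concentrations) then added for 24 h. Biomass stained with 0.1% crystal violet, solubilized in DMSO, read at A562, and expressed relative to untreated controls. Three independent experiments.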
# 5637 [5] = assay: Cytotoxicity against human 5637 cells assessed as mild induction of cell death by trypan blue exclusion assay; assay type: cell-based
# Method in brief: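 Integrity of 5637 cells after drug treatment assessed by 0.4% trypan blue exclusion, following a standard protocol.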
# Escherichia coli [6] = assay: Antibacterial activity against uropathogenic Escherichia coli UTI89 infected in CBA/J mouse assessed as decrease in bacterial invasion into layers of urothelium at 1 mg/kg, po administered on day 3 postinfection daily for 3 days measured on day 9 post-inoculation in presence of Triton X-100; assay type: functional, organism-based; set-up: dose 1 mg/kg
# Escherichia coli [7] = assay: Antibacterial activity against uropathogenic Escherichia coli UTI89 assessed as degradation of preexisting biofilm after 24 hrs by microscopy; assay type: functional, organism-based
# Method in brief: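 UTI89 diluted 1:100 into M9 medium and grown statically 48 h at 37°C in microtiter wells. Nonadherent cells removed, fresh M9 ± drug added for 24 h, using the higher of two tested concentrations. Viable bacteria in biofilms visualized by Live/Dead BacLight staining and microscopy.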
# Escherichia coli [8] = assay: Antibacterial activity against uropathogenic Escherichia coli UTI89 isolated from urine samples of infected CBA/J mouse after 24 hrs by disk diffusion assay; assay type: functional, organism-based; method in brief: as §1
# Escherichia coli [9] = assay: Antibacterial activity against uropathogenic Escherichia coli UTI89 infected in CBA/J mouse assessed as decrease in bacterial load in bladder at 1 mg/kg, po administered on day 3 postinfection daily for 3 days measured on day 9 post-inoculation; assay type: functional, organism-based; set-up: dose 1 mg/kg; conditions: Urinary bladder
# Method in brief: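 Female CBA/J mice, 7–8 weeks old, inoculated transurethrally with ~10^7 CFU UTI89 (24-h static LB culture) in 50 μl PBS. From day 3, one oral gavage daily for 3 days, 50 μl; controls given water. On day 9, bladders homogenized in PBS with 0.025% Triton X-100 and plated on LB agar for CFU. 11 mice from two experiments; Mann-Whitney U test.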
# 5637 [10] = assay: Cytotoxicity against human 5637 cells assessed as mild induction of cell death by LDH release assay; assay type: cell-based
smiles,measurement,setting,value
C[C@@H]1O[C@@H]1P(=O)(O)O [FOSFOMYCIN],Drug uptake,[1],4 µg/mL
same,inhibition,Escherichia coli [2],inactive
same,inhibition,Escherichia coli [3],Active
same,Biofilm inhibition activity,Escherichia coli [4],Active
same,Activity,5637 [5],Toxic
same,inhibition,Escherichia coli [6],Active
same,Activity,Escherichia coli [7],Active
same,Activity,Escherichia coli [8],Active
same,inhibition,Escherichia coli [9],inactive
same,Activity,5637 [10],Toxic
